Tests used:
[1] = target: Muscarinic acetylcholine receptor M2 (Cavia porcellus); test: Antagonistic activity against M2 muscarinic receptor in guinea pig left atrium derived by plotting log(DR - 1) vs log[antagonist]; conditions: read-out: pA2 (converted)
[2] = target: T1, Muscarinic acetylcholine receptor M2 (Rattus norvegicus, UniProt P10980); test: Tested for affinity constant against M2 muscarinic receptor rat heart using [3H]-NMS
T1 sequence (P10980 whole entry): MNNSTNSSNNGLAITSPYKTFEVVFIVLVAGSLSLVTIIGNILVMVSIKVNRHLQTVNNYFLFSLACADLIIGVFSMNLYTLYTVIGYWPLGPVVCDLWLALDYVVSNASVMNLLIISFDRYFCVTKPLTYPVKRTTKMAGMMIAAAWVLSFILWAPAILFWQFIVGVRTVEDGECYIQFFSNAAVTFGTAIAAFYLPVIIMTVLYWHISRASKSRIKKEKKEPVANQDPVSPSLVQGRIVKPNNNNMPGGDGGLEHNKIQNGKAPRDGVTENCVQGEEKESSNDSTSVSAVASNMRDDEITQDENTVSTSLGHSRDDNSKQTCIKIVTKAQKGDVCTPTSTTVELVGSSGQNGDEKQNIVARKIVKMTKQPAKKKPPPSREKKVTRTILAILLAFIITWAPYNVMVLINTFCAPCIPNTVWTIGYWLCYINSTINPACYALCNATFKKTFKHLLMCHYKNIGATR

[3] = target: Muscarinic acetylcholine receptor M3 (Rattus norvegicus, UniProt P08483); test: Tested for affinity constant against M3 muscarinic receptor in rat submaxillary gland using [3H]NMS; format: tissue-based
[4] = target: T2, Muscarinic acetylcholine receptor M1 (Rattus norvegicus, UniProt P08482); test: Tested for affinity constant against M1 muscarinic receptor in rat cortex using [3H]pirenzepine
T2 sequence (P08482 whole entry): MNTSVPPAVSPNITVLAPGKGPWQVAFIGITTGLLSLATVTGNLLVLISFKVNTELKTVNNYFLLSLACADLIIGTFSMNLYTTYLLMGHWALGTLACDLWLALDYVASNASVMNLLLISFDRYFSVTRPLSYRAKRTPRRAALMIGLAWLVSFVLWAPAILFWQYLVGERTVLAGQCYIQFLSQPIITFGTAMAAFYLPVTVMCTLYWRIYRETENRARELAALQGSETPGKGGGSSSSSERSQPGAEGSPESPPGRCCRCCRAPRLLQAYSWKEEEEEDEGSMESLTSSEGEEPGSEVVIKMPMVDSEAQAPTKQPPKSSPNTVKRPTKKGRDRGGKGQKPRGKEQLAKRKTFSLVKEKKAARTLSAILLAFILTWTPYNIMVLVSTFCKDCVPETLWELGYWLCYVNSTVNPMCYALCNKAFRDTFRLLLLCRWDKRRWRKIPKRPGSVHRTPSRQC

[5] = system: Muscarinic acetylcholine receptors M2 & M3 (Cavia porcellus); test: Selectivity ratio is the antilog of the difference between the pA2 values at guinea pig left atrium and ileum muscarinic receptors
[6] = target: T3, Muscarinic acetylcholine receptor M3 (Cavia porcellus, UniProt Q8VH26); test: Antagonistic activity against M3 muscarinic receptor in guinea pig left ileum derived by plotting log(DR - 1) vs log[antagonist]; format: functional, tissue-based; conditions: read-out: pA2 (converted)
In short: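 Guinea pig tissue. Ileum: terminal segments about 2 cm, 1 g tension, 37 °C, Tyrode solution, isotonic recording. Carbachol dose–response curves (0.01–0.5 μM) at 30 min intervals, second curve as control. Repeated after 60 min antagonist incubation. Dose ratios at agonist EC50, one to six antagonist concentrations, each tested 4–8 times. pA2 from Schild plot of log(DR−1); mean ± SE.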

[7] = Tested for affinity constant against M4 muscarinic receptor in NG 108-15 cell homogenates using [3H]NMS; format: cell-based
[8] = target: T3, Muscarinic acetylcholine receptor M3; test: Antagonistic activity against M3 muscarinic receptor in guinea pig left ileum derived by plotting log(DR - 1) vs log[antagonist]; inactive up to a concentration of 10; format: functional, tissue-based; conditions: read-out: pA2 (converted)
In short: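 Guinea pig ileum segments at 37 °C in Tyrode solution, isotonic recording. Carbachol dose–response curves were run before and after 60 min antagonist incubation. Compounds were tested up to 10 μM antagonist, and inactivity was scored up to that concentration.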

[9] = target: Muscarinic acetylcholine receptor M3 (Rattus norvegicus) (UniProt P08483); test: Inhibitory activity against M3 muscarinic receptor binding in rat submaxillary gland by [3H]NMS at 10 uM concentration; format: tissue-based
In short: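 Rat submaxillary gland homogenate. […] Nonspecific binding defined with 10 μM atropine. Percent inhibition of specific binding scored, with IC50 not derivable when inhibition stayed below 50%.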

Sequence of Muscarinic acetylcholine receptor M3 (Rattus norvegicus, UniProt P08483) (P08483 whole entry): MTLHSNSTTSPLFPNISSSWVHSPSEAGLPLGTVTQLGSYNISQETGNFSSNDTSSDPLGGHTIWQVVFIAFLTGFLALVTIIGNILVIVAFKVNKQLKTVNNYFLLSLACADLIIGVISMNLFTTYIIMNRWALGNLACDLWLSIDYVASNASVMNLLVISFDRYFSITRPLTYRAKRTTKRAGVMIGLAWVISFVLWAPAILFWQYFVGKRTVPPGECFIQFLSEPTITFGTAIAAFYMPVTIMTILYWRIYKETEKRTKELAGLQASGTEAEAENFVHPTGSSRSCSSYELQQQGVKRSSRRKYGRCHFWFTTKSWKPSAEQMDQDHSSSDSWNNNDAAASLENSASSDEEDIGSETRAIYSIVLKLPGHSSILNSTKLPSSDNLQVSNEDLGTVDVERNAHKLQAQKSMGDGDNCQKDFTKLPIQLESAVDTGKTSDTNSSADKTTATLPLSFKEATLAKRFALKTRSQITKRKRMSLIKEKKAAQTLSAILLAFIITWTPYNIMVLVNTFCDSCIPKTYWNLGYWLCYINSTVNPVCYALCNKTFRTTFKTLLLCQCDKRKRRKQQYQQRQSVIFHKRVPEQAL
T3 sequence (Q8VH26 whole entry): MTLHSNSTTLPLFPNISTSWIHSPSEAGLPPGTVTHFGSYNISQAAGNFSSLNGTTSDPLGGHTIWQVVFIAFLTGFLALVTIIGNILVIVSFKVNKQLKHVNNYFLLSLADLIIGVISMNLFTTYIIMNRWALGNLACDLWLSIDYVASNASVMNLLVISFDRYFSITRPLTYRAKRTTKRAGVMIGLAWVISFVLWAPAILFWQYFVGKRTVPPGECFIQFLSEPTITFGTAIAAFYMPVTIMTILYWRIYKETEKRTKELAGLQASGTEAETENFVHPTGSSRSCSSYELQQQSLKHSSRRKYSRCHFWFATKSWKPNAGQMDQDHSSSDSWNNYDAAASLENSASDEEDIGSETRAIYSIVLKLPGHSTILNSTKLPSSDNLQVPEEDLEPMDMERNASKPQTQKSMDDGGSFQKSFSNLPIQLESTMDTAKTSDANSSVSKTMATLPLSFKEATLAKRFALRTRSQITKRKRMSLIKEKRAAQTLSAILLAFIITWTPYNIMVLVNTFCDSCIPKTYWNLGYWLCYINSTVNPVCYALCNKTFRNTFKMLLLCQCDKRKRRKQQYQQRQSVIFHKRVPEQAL
Sequence of Muscarinic acetylcholine receptor M3 (Rattus norvegicus) (P08483 whole entry, looked up): as the sequence (P08483 whole entry) above

| Kb [1] | Ki [2] | Ki [3] | Ki [4] | Ratio [5] | Kb [6] | Kb [8] | inhibition [9] | Structure (SMILES) | Log Ki [7] |
| --- | --- | --- | --- | --- | --- | --- | --- | --- | --- |
| 15.5 nM | 21.9 nM | 155 nM | 4.79 nM | 49 | 759 nM |  |  | CN(CCCCCCCCN(C)CCCCCCN(CC(=O)N1c2ccccc2C(=O)Nc2cccnc21)CC(=O)N1c2ccccc2C(=O)Nc2cccnc21)CCCCCCN(CC(=O)N1c2ccccc2C(=O)Nc2cccnc21)CC(=O)N1c2ccccc2C(=O)Nc2cccnc21.O=C(O)C(=O)O.O=C(O)C(=O)O.O=C(O)C(=O)O.O=C(O)C(=O)O | -7.05 |
| 1580 nM |  |  |  | > 6 |  | > 10000 nM |  | CCCCN(CC(=O)N1c2ccccc2C(=O)Nc2cccnc21)CC(=O)N1c2ccccc2C(=O)Nc2cccnc21 |  |
| 178 nM |  |  |  | 7 | 1260 nM |  |  | CCN(CC)CCCCCCN(CC(=O)N1c2ccccc2C(=O)Nc2cccnc21)Cc1ccccc1OC |  |
|  |  |  |  |  |  |  |  | CN(CCCCCCCCN(C)CCCCCCN(CC(=O)N1c2ccccc2C(=O)Nc2cccnc21)CC(=O)N1c2ccccc2C(=O)Nc2cccnc21)CCCCCCNCC(=O)N1c2ccccc2C(=O)Nc2cccnc21 [TRIPITRAMINE] | -7.93 |
| 91.2 nM |  |  |  | 17 | 1550 nM |  |  | COc1ccccc1CNCCCCCCNCCCCCCCCNCCCCCCN |  |
|  |  | 251 nM | 105 nM |  | 100 nM |  |  | CCN(CC)CCCCC1CCN(CC(=O)N2c3ccccc3C(=O)Nc3cccnc32)CC1 | -7.82 |
| 4.57 nM | 18.6 nM | 2510 nM | 15.8 nM | 98 | 447 nM |  |  | COc1ccccc1CNCCCCCCN(C)CCCCCCCCN(C)CCCCCCN(CC(=O)N1c2ccccc2C(=O)Nc2cccnc21)CC(=O)N1c2ccccc2C(=O)Nc2cccnc21.O=C(O)C(=O)O.O=C(O)C(=O)O.O=C(O)C(=O)O.O=C(O)C(=O)O | -7.9 |
| 3.09 nM | 1.7 nM | 794 nM | 28.2 nM | 190 | 575 nM |  |  | COc1ccccc1CNCCCCCCN(C)CCCCCCCCN(C)CCCCCCNCC(=O)N1c2ccccc2C(=O)Nc2cccnc21 | -7.24 |
|  |  |  |  | 48 |  |  |  | COc1ccccc1CNCCCCCCN(C)CCCCCCCCN(C)CCCCCCNCc1ccccc1OC |  |
|  |  |  |  |  |  |  |  | COc1ccccc1CNCCCCCCNCCCCCCCCNCCCCCCNCc1ccccc1OC [METHOCTRAMINE] | -7.58 |
| 47.9 nM | 3.72 nM | 251 nM | 1.26 nM | 26 | 2040 nM |  |  | COc1ccccc1CN(CCCCCCN(C)CCCCCCCCN(C)CCCCCCN(CC(=O)N1c2ccccc2C(=O)Nc2cccnc21)Cc1ccccc1OC)CC(=O)N1c2ccccc2C(=O)Nc2cccnc21.O=C(O)C(=O)O.O=C(O)C(=O)O.O=C(O)C(=O)O.O=C(O)C(=O)O | -7.8 |
| 1.58 nM | 1.58 nM |  | 1.86 nM | 260 | 417 nM |  | < 50% | COc1ccccc1CN(CCCCCCN(C)CCCCCCCCN(C)CCCCCCNCC(=O)N1c2ccccc2C(=O)Nc2cccnc21)CC(=O)N1c2ccccc2C(=O)Nc2cccnc21.O=C(O)C(=O)O.O=C(O)C(=O)O.O=C(O)C(=O)O.O=C(O)C(=O)O | -8.22 |
|  | 2.4 nM | 174 nM | 1.7 nM |  |  |  |  | CN(CCCCCCCCN(C)CCCCCCNCC(=O)N1c2ccccc2C(=O)Nc2cccnc21)CCCCCCNCC(=O)N1c2ccccc2C(=O)Nc2cccnc21 | -8.52 |
| 282 nM |  |  |  | 27 | 7590 nM |  |  | CN(CCCCCCN)CCCCCCCCN(C)CCCCCCN |  |
| 1050 nM |  |  |  | > 10 |  | > 10000 nM |  | CCN(CC)CCCCCCN(CC(=O)N1c2ccccc2C(=O)Nc2cccnc21)CC(=O)N1c2ccccc2C(=O)Nc2cccnc21 |  |
|  |  | 468 nM | 2.69 nM |  | 661 nM |  |  | CN(CCCCCCN)CCCCCCCCN(C)CCCCCCNCC(=O)N1c2ccccc2C(=O)Nc2cccnc21 | -7.74 |
| 251 nM |  |  |  | 3 | 832 nM |  |  | CCN(CC)CCCCCCNCC(=O)N1c2ccccc2C(=O)Nc2cccnc21 |  |
| 5.89 nM | 12.9 nM | 6760 nM | 2.51 nM | 260 | 1550 nM |  |  | CN(CCCCCCN)CCCCCCCCN(C)CCCCCCN(CC(=O)N1c2ccccc2C(=O)Nc2cccnc21)CC(=O)N1c2ccccc2C(=O)Nc2cccnc21.O=C(O)C(=O)O.O=C(O)C(=O)O.O=C(O)C(=O)O.O=C(O)C(=O)O | -6.72 |
| 2510 nM |  |  |  | > 4 |  | > 10000 nM |  | CCN(CC)CCCCCCNCc1ccccc1OC |  |
